Source: PubChem
In the library only some 1.9% were active in any assay of this set; here they are far more common.
M5 ag: agonists of human muscarinic M5 receptor (CHRM5); CHO-K1 hM5 cells, Fluo-8 calcium fluorescence; 0% DMSO wells, 100% maximal acetylcholine response; activation, % at 3 µM; AID 624037; 360,000 tested, 0.19% active;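 active = activation above the run's mean over test compounds plus 3 SD, cut at about 23% in these data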;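 also: signal is peak over basal fluorescence ratio across the kinetic read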
Target sequence (P08912 whole entry, looked up): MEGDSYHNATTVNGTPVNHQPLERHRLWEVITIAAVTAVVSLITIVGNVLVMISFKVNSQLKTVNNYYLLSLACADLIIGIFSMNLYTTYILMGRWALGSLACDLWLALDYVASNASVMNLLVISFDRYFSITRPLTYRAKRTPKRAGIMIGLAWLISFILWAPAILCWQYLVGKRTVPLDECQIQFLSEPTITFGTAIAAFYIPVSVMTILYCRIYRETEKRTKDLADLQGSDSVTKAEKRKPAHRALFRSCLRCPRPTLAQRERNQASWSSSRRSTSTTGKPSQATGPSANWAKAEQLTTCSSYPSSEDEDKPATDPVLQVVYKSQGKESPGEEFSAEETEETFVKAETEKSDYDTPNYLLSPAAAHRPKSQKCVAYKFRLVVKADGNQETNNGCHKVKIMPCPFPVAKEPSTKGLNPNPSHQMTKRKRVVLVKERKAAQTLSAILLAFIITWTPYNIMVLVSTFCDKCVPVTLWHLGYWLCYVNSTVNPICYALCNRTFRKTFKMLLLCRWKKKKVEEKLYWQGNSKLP
CHRM4 antagonist: blocks acetylcholine activation of human M4 receptor. P08173. CHO-hM4 cells, ACh EC80, Fluo-8 calcium fluorescence. inhibition, % at 3 µM. 360,000 tested, 0.73% active. AID 624125;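 active = inhibition above its plate's cutoff, the mean inhibition of sample wells plus 3 SD, cut at about 27% in these data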;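 also: 0% = acetylcholine EC80 with DMSO and 100% = DMSO without agonist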
M5 PAM: positive allosteric modulators of human muscarinic M5 receptor | 360,000 tested, 0.3% active | CHO-K1 hM5, Fluo-8 calcium, ACh EC20 PAM; 0% = ACh EC20, 100% = ACh EC100 | activation, % at 3 µM | P08912;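 active = activation above the run cutoff, the mean activation of all test compounds plus 3 SD, cut at about 18% in these data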
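System: CHO-K1 hM5 cells. Reagent: acetylcholine, EC20 level. Compound dosing: single dose, 3 µM nominal final test concentration. Timing: Post-acetylcholine fluorescence recording 140 s. Detection: Fluo-8 calcium fluorescence. Read-out: % activation, ACh-normalized. Benchmarks: ACh EC20 and EC100 wells. Repeats: singlicate, one well per test compound.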
M5 antag: blocks acetylcholine activation of human M5 receptor; P08912; CHO-hM5 cells, Fluo-8 calcium fluorescence, ACh EC80; inhibition, % at 3 µM; 360,000 tested, 0.59% active; AID 624040;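 active = inhibition above a per-plate cutoff, the mean of that plate's test compounds plus 3 SD, cut at about 27% in these data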;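 also: 0% = acetylcholine EC80 with DMSO and 100% = DMSO without agonist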
M4 PAM: CHRM4 positive allosteric modulation | activation, % at 3 µM | P08173 | 360,000 tested, 0.4% active | CHO-K1 hM4/Gqi5, Fluo-8 calcium fluorescence, ACh EC20; 0% = ACh EC20, 100% = maximal ACh | AID 624126;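 active = activation above its plate's cutoff, the mean activation of sample wells plus 3 SD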
M4 ag: agonists of human muscarinic M4 receptor (CHRM4) | 360,000 tested, 0.14% active | P08173 | CHO-K1 hM4/Gqi5, Fluo-8 calcium fluorescence; vehicle 0%, full acetylcholine response 100% | AID 624127 | activation, % at 3 µM;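 active = activation above the run mean over all test wells plus 3 SD, cut at about 32% in these data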;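 also: peak over basal fluorescence ratio per well then scaled between controls; 0% = DMSO wells and 100% = acetylcholine at EC100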
An asterisk follows results filed as active.

SMILES	M5 ag	CHRM4 antagonist	M5 PAM	M5 antag	M4 PAM	M4 ag
O=c1cccc(-c2ccccc2)[nH]1	-3	-12	30*	-12	4	1
CCCCc1c(-c2ccccc2)ncn1CCc1ccccc1OC	1	15	-21	8	-12	6
CSC(=S)N/N=C(\C)c1ccc(Br)cc1	-7	-5	1	8	3	-1
CCOC(=O)c1cnc2ccc(Br)cc2c1NCCCN1CCOCC1	-2	14	3	9	40*	13
O=C(NN1C(=O)/C(=C/c2ccc(O)cc2)SC1=S)c1cccc(O)c1	25*	14	-5	11	-8	13
CC(C)=C(C#N)c1nc2ccccc2s1	18	20	-6	27*	-7	21
COc1ccc(OCC(=O)NNC(=S)NC(=O)C2CC2)cc1	-4	-11	-2	-6	9	0
CN1CCC(C2(O)c3ccccc3CSc3sccc32)CC1 (stereo unspecified)	-14	-1	-30	11	-6	1
CCc1ccc(C2C(C#N)=C(N)SC(N)=C2C#N)cc1	16	1	-13	0	-13	46*
CCCCn1c(N)c(N(CCOC)C(=O)CCNC(=O)c2ccccc2Cl)c(=O)[nH]c1=O	-1	6	5	-1	5	1
CSc1cc(C)nc(N(C)C(C)=O)n1	1	-12	-5	7	19*	0
CC(=O)c1c(N2CCCCC2)nc(=S)n(Cc2ccccc2)c1C	-6	7	-1	-1	-10	1
O=C(Oc1ccc(N2C(=O)C3C4CCC(C4)C3C2=O)cc1)c1ccco1 (stereo unspecified)	-4	1	-4	13	1	2
CCN(CC)CCNC(=O)c1ccc(NC(=O)Cc2ccccc2F)cc1	-11	-6	7	-5	8	0
O=C(N/N=C/c1ccc(N2CCOCC2)c([N+](=O)[O-])c1)c1ccc(F)cc1	2	-7	-6	0	-4	6
COc1ccc(CCN2C(=O)CSC2=Nc2ccc(C(C)C)cc2)cc1OC	-6	37*	-34	35*	-12	11
CCOC(=O)/C(=C/C=C1\Sc2ccccc2N1CC)C(C)=O	47*	14	-16	23	-9	18
CCn1c(=O)n(CCc2ccccc2)c(=O)c2c3c(sc21)CCCC3	-2	-2	-1	1	3	-1
Cc1ccc(Cl)cc1N1CCN(C(=O)CSc2nnc3n2C(C)(C)Cc2ccccc2-3)CC1	4	33*	-24	41*	-18	13
O=C(NC(NC(=S)Nc1ccccc1)C(Cl)(Cl)Cl)c1cccc(Cl)c1 (stereo unspecified)	7	9	-10	44*	-5	13
O=C(CCN1CCCCC1)c1ccccc1	0	-1	-1	0	6	0
O=S(=O)(NNc1ccc(Cl)nn1)c1ccc(F)cc1	1	3	-5	-2	2	1
COc1cccc(/C=C/C(=O)OCC(=O)c2c[nH]c3ccccc23)c1OC	-1	13	-18	27*	-9	14
COc1ccc(CC2=CC(=O)c3ccccc3C2=O)cc1	7	33*	2	11	-5	9
O=S(=O)(C/C(=C/CO)S(=O)(=O)c1ccccc1)c1ccccc1	0	30*	2	3	1	0
SMILES	M5 ag	CHRM4 antagonist	M5 PAM	M5 antag	M4 PAM	M4 ag
CC(=O)Nc1ccccc1NC(=O)C/C(C)=N/NC(=O)c1ccc([N+](=O)[O-])c(Cl)c1	1	-3	1	-9	24*	1
COc1cc(SC)ccc1C(=O)NCCc1c[nH]c2ccccc12	-2	4	-4	6	-8	7
O=C(OCCC12CC3CC(CC(C3)C1)C2)c1ccc(NCc2cc(O)ccc2O)cc1	21	6	27*	-2	12	2
O=C1CC(c2ccccc2)CN1C(=O)c1cccnc1 (stereo unspecified)	2	-5	19*	-5	18	1
CCCS(=O)(=O)N1CCN(C(=O)c2ccco2)CC1	-6	-3	19*	-5	20*	1
CC(C)n1nc(C(=O)OCC(=O)N2CC(=O)Nc3ccccc32)c2ccccc2c1=O	3	-17	3	2	20*	2
Cc1c(Br)c([N+](=O)[O-])nn1CC(=O)N1CCc2ccccc2C1	-2	-6	6	-8	-5	0
CC1CN(C(=O)N(C)C)CCN1C(=O)N(C)C (stereo unspecified)	-2	31*	-4	7	13	0
COc1cccc(N=Nc2ccc(O)c3ncccc23)c1	54*	34*	-19	28*	-9	30
COc1ccc(C(=O)Nc2cc(OC)c(Cl)cc2OC)cc1	-6	0	-2	17	0	0
CCOc1cc(/C=C2\SC(=S)N(C(C(=O)O)c3ccccc3)C2=O)ccc1O (stereo unspecified)	61*	10	-24	14	-28	52*
Cc1c(C(=O)Nc2ccc(-c3nnc4n3CCCCC4)cc2)oc2ccc(Br)cc12	-3	3	-4	4	-7	1
Cc1ccc(-n2nnnc2CNC(=O)c2ccc(Br)o2)cc1C	-5	-1	3	5	1	1
CCN1CCCC1CNC(=O)c1ccc(Sc2ccccc2Cl)c([N+](=O)[O-])c1 (stereo unspecified)	-14	97*	-29	7	-26	4
